Results taken from ChEMBL document CHEMBL3091449, “Synthesis and antimicrobial profile of N-substituted imidazolium oximes and their monoquaternary salts against multidrug resistant bacteria” (2013).
Values after ≈ are worked out from the molar mass of the structure shown.

Columns and labels:
Assay type in all cases: functional
Aspergillus fumigatus = assay: Antifungal activity against Aspergillus fumigatus FNSST 3833 assessed as diameter of zone of inhibition at 10 ug/disc after 72 hrs by disc diffusion method; settings: FNSST 3833, 72 h, read-out: DIZ
In short: (§1)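 The positive control was amphotericin B 10 µg discs on Sabouraud dextrose agar spread with 100 µL of a 10^4 cfu/mL fungal suspension. Plates were kept at 30 °C for 48 h (yeast) or 72 h (molds). Inhibition zone was measured including the 6 mm disc, in triplicate, mean ± SE.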

Talaromyces funiculosus = assay: Antifungal activity against Penicillium funiculosum FNSST 3724 assessed as diameter of zone of inhibition at 10 ug/disc after 72 hrs by disc diffusion method; settings: FNSST 3724, 72 h, read-out: DIZ; in short: as §1
Candida albicans = assay: Antifungal activity against Candida albicans ATCC 10231 assessed as diameter of zone of inhibition at 10 ug/disc after 48 hrs by disc diffusion method; settings: ATCC 10231, 48 h, read-out: DIZ; in short: as §1
Pseudomonas aeruginosa [1] = assay: Antibacterial activity against GIM-1 expressing Pseudomonas aeruginosa isolate 197 after 18 to 24 hrs by two-fold broth microdilution assay
In short: (§2)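 CLSI two-fold broth microdilution was used. Compounds were dissolved in DMSO, brought to 10 mg/mL in medium, then serially diluted in Mueller Hinton broth over 400–0.09 µg/mL. Overnight MHB cultures were diluted to 10^6 CFU/mL, and 10 µL was added per well. Plates were incubated 18–24 h at 37 °C, then 0.2 mg/mL INT was added for 30 min at 37 °C. MIC was the lowest concentration with no visible growth or pink colour, triplicate.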

Acinetobacter baumannii = assay: Antibacterial activity against SIM-1 expressing Acinetobacter baumannii isolate 170 after 18 to 24 hrs by two-fold broth microdilution assay
In short: (§3)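 CLSI two-fold broth microdilution. Compounds dissolved in DMSO, 10 mg/mL stock, serially diluted to 400–0.09 µg/mL in Mueller Hinton broth. Wells inoculated with 10^6 CFU/mL bacteria and incubated 18–24 h at 37 °C. 0.2 mg/mL INT added for 30 min. MIC taken as the lowest concentration with no visible growth or pink colour. Triplicate.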

Escherichia coli [2] = assay: Antibacterial activity against […] expressing Escherichia coli isolate 235 after 18 to 24 hrs by two-fold broth microdilution assay; in short: as §3
Escherichia coli [3] = assay: Antibacterial activity against TEM-1/SHV-12 expressing Escherichia coli isolate 237 after 18 to 24 hrs by two-fold broth microdilution assay; in short: as §3
Escherichia coli [4] = assay: Antibacterial activity against […] expressing Escherichia coli isolate 4024 after 18 to 24 hrs by two-fold broth microdilution assay; in short: as §3
Aeromonas caviae [5] = assay: Antibacterial activity against TEM-1/CTX-M-15 expressing Aeromonas caviae isolate 260 after 18 to 24 hrs by two-fold broth microdilution assay; in short: as §2
Aeromonas caviae [6] = assay: Antibacterial activity against […] expressing Aeromonas caviae isolate 258 after 18 to 24 hrs by two-fold broth microdilution assay; in short: as §2
Aeromonas hydrophila [7] = assay: Antibacterial activity against TEM-1/SHV-12 expressing Aeromonas hydrophila isolate 268 after 18 to 24 hrs by two-fold broth microdilution assay; in short: as §2
Kluyvera intermedia = assay: Antibacterial activity against TEM-1/SHV-12/[…] expressing Enterobacter intermedius isolate 243 after 18 to 24 hrs by two-fold broth microdilution assay; in short: as §2
Enterobacter cloacae [8] = assay: Antibacterial activity against CTX-15 expressing Enterobacter cloacae isolate 51 after 18 to 24 hrs by two-fold broth microdilution assay
Enterobacter cloacae [9] = assay: Antibacterial activity against TEM-1/CTX-M-15 expressing Enterobacter cloacae isolate 62 after 18 to 24 hrs by two-fold broth microdilution assay
Enterobacter cloacae [10] = assay: Antibacterial activity against TEM-1/SHV-12 expressing Enterobacter cloacae isolate 306 after 18 to 24 hrs by two-fold broth microdilution assay
Klebsiella pneumoniae [11] = assay: Antibacterial activity against TEM-1/SHV-12 expressing Klebsiella pneumoniae isolate 303 after 18 to 24 hrs by two-fold broth microdilution assay; in short: as §2
[12] = test system: Stenotrophomonas maltophilia; assay: Antibacterial activity against […] expressing Stenotrophomonas maltophilia isolate 125 after 18 to 24 hrs by two-fold broth microdilution assay; in short: as §2
Aeromonas hydrophila [13] = assay: Antibacterial activity against Aeromonas hydrophila FNSST 014 after 18 to 24 hrs by two-fold broth microdilution assay; in short: as §2
Pseudomonas aeruginosa [14] = assay: Antibacterial activity against Pseudomonas aeruginosa FNSST 982 after 18 to 24 hrs by two-fold broth microdilution assay; in short: as §2
Klebsiella pneumoniae [15] = assay: Antibacterial activity against Klebsiella pneumoniae FNSST 011 after 18 to 24 hrs by two-fold broth microdilution assay; in short: as §2
Escherichia coli [16] = assay: Antibacterial activity against Escherichia coli FNSST 982 after 18 to 24 hrs by two-fold broth microdilution assay; in short: as §2
Clostridium perfringens [17] = assay: Antibacterial activity against Clostridium perfringens FNSST 4999 after 18 to 24 hrs by two-fold broth microdilution assay; in short: as §3
Staphylococcus aureus [18] = assay: Antibacterial activity against Staphylococcus aureus ATCC 25923 after 18 to 24 hrs by two-fold broth microdilution assay; in short: as §2
Enterococcus faecalis [19] = assay: Antibacterial activity against Enterococcus faecalis ATCC 29212 after 18 to 24 hrs by two-fold broth microdilution assay; in short: as §2
Bacillus cereus [20] = assay: Antibacterial activity against Bacillus cereus ATCC 11778 after 18 to 24 hrs by two-fold broth microdilution assay; in short: as §2
Aeromonas hydrophila [21] = assay: Antibacterial activity against Aeromonas hydrophila FNSST 014 assessed as diameter of zone of inhibition at 30 ug/disc after 24 hrs by disc diffusion method; settings: FNSST 014, 24 h, read-out: DIZ
In short: (§4)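 Ampicillin 30 µg discs were the positive control on Mueller Hinton agar. The agar was spread with 100 µL of a 10^6 cfu/mL overnight TSB culture grown at 37 °C. Plates were incubated 24 h at 37 °C, and zone diameter was read including the 6 mm disc, in triplicate, mean ± SE.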

Pseudomonas aeruginosa [22] = assay: Antibacterial activity against Pseudomonas aeruginosa FNSST 982 assessed as diameter of zone of inhibition at 30 ug/disc after 24 hrs by disc diffusion method; settings: FNSST 982, 24 h, read-out: DIZ; in short: as §4
Klebsiella pneumoniae [23] = assay: Antibacterial activity against Klebsiella pneumoniae FNSST 011 assessed as diameter of zone of inhibition at 30 ug/disc after 24 hrs by disc diffusion method; settings: FNSST 011, 24 h, read-out: DIZ; in short: as §4
Escherichia coli [24] = assay: Antibacterial activity against Escherichia coli FNSST 982 assessed as diameter of zone of inhibition at 30 ug/disc after 24 hrs by disc diffusion method; settings: FNSST 982, 24 h, read-out: DIZ; in short: as §4
Clostridium perfringens [25] = assay: Antibacterial activity against Clostridium perfringens FNSST 4999 assessed as diameter of zone of inhibition at 30 ug/disc after 24 hrs by disc diffusion method; settings: FNSST 4999, 24 h, read-out: DIZ
In short: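 Ampicillin 30 µg disc run as positive control in CLSI disc diffusion. 100 µL of 10^6 cfu/mL bacteria spread on Mueller Hinton agar, incubated 24 h at 37 °C. Zone diameter measured in mm including the disc, triplicate, mean ± SE.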

Staphylococcus aureus [26] = assay: Antibacterial activity against Staphylococcus aureus ATCC 25923 assessed as diameter of zone of inhibition at 30 ug/disc after 24 hrs by disc diffusion method; settings: ATCC 25923, 24 h, read-out: DIZ; in short: as §4
Enterococcus faecalis [27] = assay: Antibacterial activity against Enterococcus faecalis ATCC 29212 assessed as diameter of zone of inhibition at 30 ug/disc after 24 hrs by disc diffusion method; settings: ATCC 29212, 24 h, read-out: DIZ; in short: as §4
Bacillus cereus [28] = assay: Antibacterial activity against Bacillus cereus ATCC 11778 assessed as diameter of zone of inhibition at 30 ug/disc after 24 hrs by disc diffusion method; settings: ATCC 11778, 24 h, read-out: DIZ; in short: as §4

C[C@@H]1[C@H](O)[C@@H](C)/C=C/C=C/C=C/C=C/C=C/C=C/C=C/[C@H](O[C@@H]2O[C@H](C)[C@@H](O)[C@H](N)[C@@H]2O)C[C@@H]2O[C@](O)(C[C@@H](O)C[C@@H](O)[C@H](O)CC[C@@H](O)C[C@@H](O)CC(=O)O[C@H]1C)C[C@H](O)[C@H]2C(=O)O [AMPHOTERICIN B]
zone of inhibition at 10 µg/disc (Aspergillus fumigatus): 19.2 mm | zone of inhibition at 10 µg/disc (Talaromyces funiculosus): 18.3 mm | zone of inhibition at 10 µg/disc (Candida albicans): 21.6 mm

CO/N=C(\C(=O)N[C@@H]1C(=O)N2C(C(=O)O)=C(COC(C)=O)CS[C@H]12)c1csc(N)n1 [CEFOTAXIME]
MIC (Pseudomonas aeruginosa [1]): 256 µg/mL (≈ 562 µM) | MIC (Acinetobacter baumannii): > 256 µg/mL | MIC (Escherichia coli [2]): > 256 µg/mL | MIC (Escherichia coli [3]): > 256 µg/mL | MIC (Escherichia coli [4]): 256 µg/mL (≈ 562 µM) | MIC (Aeromonas caviae [5]): 256 µg/mL (≈ 562 µM) | MIC (Aeromonas caviae [6]): 258 µg/mL (≈ 566 µM) | MIC (Aeromonas hydrophila [7]): 256 µg/mL (≈ 562 µM) | MIC (Kluyvera intermedia): 8 µg/mL (≈ 17.6 µM) | MIC (Enterobacter cloacae [8]): 32 µg/mL (≈ 70.3 µM) | MIC (Enterobacter cloacae [9]): > 256 µg/mL | MIC (Enterobacter cloacae [10]): > 128 µg/mL | MIC (Klebsiella pneumoniae [11]): 64 µg/mL (≈ 141 µM) | MIC [12]: 32 µg/mL (≈ 70.3 µM) | MIC (Aeromonas hydrophila [13]): 8 µg/mL (≈ 17.6 µM) | MIC (Pseudomonas aeruginosa [14]): 16 µg/mL (≈ 35.1 µM) | MIC (Klebsiella pneumoniae [15]): 0.5 µg/mL (≈ 1.1 µM) | MIC (Escherichia coli [16]): 0.5 µg/mL (≈ 1.1 µM) | MIC (Clostridium perfringens [17]): 0.1 µg/mL (≈ 0.22 µM) | MIC (Staphylococcus aureus [18]): 0.5 µg/mL (≈ 1.1 µM) | MIC (Enterococcus faecalis [19]): 0.5 µg/mL (≈ 1.1 µM) | MIC (Bacillus cereus [20]): 0.25 µg/mL (≈ 0.549 µM) | zone of inhibition at 30 µg/disc (Aeromonas hydrophila [21]): 14.7 mm | zone of inhibition at 30 µg/disc (Pseudomonas aeruginosa [22]): 10.4 mm | zone of inhibition at 30 µg/disc (Klebsiella pneumoniae [23]): 21.4 mm | zone of inhibition at 30 µg/disc (Escherichia coli [24]): 22.8 mm | zone of inhibition at 30 µg/disc (Clostridium perfringens [25]): 28.5 mm | zone of inhibition at 30 µg/disc (Staphylococcus aureus [26]): 21.7 mm | zone of inhibition at 30 µg/disc (Enterococcus faecalis [27]): 23.5 mm | zone of inhibition at 30 µg/disc (Bacillus cereus [28]): 26.8 mm
